The source of these data is ChEMBL document CHEMBL2057149 (J Med Chem, 2012).

As a reminder, the Kd is the free concentration of one partner at which half of the binding sites on the other are occupied at equilibrium, for simple one-to-one binding. One may read the Ki as a dissociation constant, usually derived from enzyme kinetics or from competition with a known ligand. The IC50 is the concentration that gives 50% inhibition. The low end stands for greater potency, the high end for weaker potency.

The target of series [1] is Fibroblast growth factor 1 (Homo sapiens, UniProt P05230). In words: Binding affinity to FGF-1 by surface plasmon resonance assay. The essentials: (§1)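 Solution-affinity SPR on heparin-coated CM4 chips. FGF-1 measured in HBS-EP (10 mM HEPES pH 7.4, 150 mM NaCl, 3.0 mM EDTA, 0.005% polysorbate 20); FGF-2 measured in HBS-EP with 300 mM NaCl. Kd is the average of at least duplicate measurements ± SD.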

For series [2], the target named is Fibroblast growth factor 2 (Homo sapiens, UniProt P09038). The series can be described thus: Binding affinity to FGF-2 by surface plasmon resonance assay. The essentials:
as §1
(In SPR one partner is held on a chip, and binding of the other changes the refractive index at the surface.)

In series [3] the target is T1, Heparanase (Homo sapiens, UniProt Q9Y251).
T1 sequence (Q9Y251 whole entry): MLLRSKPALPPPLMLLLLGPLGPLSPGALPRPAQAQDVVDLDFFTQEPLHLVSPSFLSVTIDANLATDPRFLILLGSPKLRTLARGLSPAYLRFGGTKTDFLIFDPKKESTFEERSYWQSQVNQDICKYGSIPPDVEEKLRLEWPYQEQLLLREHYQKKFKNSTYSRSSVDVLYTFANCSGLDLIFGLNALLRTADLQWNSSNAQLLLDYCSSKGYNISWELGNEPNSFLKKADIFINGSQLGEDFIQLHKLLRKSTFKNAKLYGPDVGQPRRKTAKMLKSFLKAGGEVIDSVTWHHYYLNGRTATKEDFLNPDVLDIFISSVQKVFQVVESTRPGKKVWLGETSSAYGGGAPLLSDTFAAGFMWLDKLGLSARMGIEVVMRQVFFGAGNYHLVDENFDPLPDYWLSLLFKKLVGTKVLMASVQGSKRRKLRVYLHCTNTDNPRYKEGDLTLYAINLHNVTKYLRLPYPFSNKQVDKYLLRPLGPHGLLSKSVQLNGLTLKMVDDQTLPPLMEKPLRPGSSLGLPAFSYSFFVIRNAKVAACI
The series can be described thus: Inhibition of human recombinant heparanase after 2 to 24 hrs by WST1 dye based fondaparinux assay. (Tetrazolium assays rely on reduction of a dye to a coloured formazan, in cell work by metabolically active cells.)

Series [4] has as its system HUVEC. In words: Antiangiogenic activity in FGF1-stimulated HUVEC cells after 72 hrs by CellTiter assay. Type of series: functional, cell-based. To be noted: Homo sapiens.
The subject of series [5] is HUVEC. The series can be described thus: Antiangiogenic activity in FGF2-stimulated HUVEC cells after 72 hrs by CellTiter assay. The class given is functional, cell-based. To be noted: Homo sapiens.
Series [6] relates to HUVEC. In words: Antiangiogenic activity in VEGF-stimulated HUVEC cells after 72 hrs by CellTiter assay. To be noted: Homo sapiens. Type of series: functional, cell-based.
Series [7] deals with HMVEC. In words: Antiangiogenic activity in FGF1-stimulated HMVEC cells after 72 hrs by CellTiter assay. Conditions: Homo sapiens. Type of series: functional, cell-based.
In series [8] the test system is HMVEC. The series can be described thus: Antiangiogenic activity in FGF2-stimulated HMVEC cells after 72 hrs by CellTiter assay. Type of series: functional, cell-based. Conditions: Homo sapiens.
Series [9] concerns HMVEC. The series can be described thus: Antiangiogenic activity in VEGF-stimulated HMVEC cells after 72 hrs by CellTiter assay. The class given is functional, cell-based. To be noted: Homo sapiens.
Series [10] concerns Plasma. The series can be described thus: Anticoagulant activity in pooled human plasma assessed as activated partial thromboplastin time at 0.1 mg/ml. Type of series: ADME, cell-free. The essentials: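 APTT of pooled normal human plasma measured with compound at 0–100 μg/mL in PBS on a ball coagulameter, using unfractionated heparin as the reference. Normal range 26–36 s; coefficient of variation 2% at 36 s and 5–7% at 90 s or above. Values are the mean of two determinations.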

Series [11] concerns Plasma. In words: Anticoagulant activity in pooled human plasma assessed as prolongation of the recalcification time at 0.1 mg/ml by Heptest assay. Type of series: ADME, cell-free. The essentials:
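Heptest clotting time in pooled normal human plasma; normal range 13–20 s. Values are the mean of two determinations.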

Series [12] concerns the target Vascular endothelial growth factor A (Homo sapiens) (UniProt P15692). The series can be described thus: Binding affinity to VEGF by surface plasmon resonance assay.

Structures are written as SMILES. Active and inactive are the calls of the source. The rule behind the calls is not given here.

Chain of Fibroblast growth factor 1 (P05230 whole entry): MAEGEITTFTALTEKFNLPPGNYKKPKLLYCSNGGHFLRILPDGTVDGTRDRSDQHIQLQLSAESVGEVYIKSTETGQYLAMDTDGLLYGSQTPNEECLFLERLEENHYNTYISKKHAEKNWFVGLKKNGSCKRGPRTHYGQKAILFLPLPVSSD
Chain of Fibroblast growth factor 2 (P09038 143-288 limits assumed): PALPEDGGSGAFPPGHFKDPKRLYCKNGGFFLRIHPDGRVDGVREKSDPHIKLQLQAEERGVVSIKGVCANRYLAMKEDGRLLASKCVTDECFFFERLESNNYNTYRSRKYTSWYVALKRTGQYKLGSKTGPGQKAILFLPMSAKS

For the compound `CC(C)CCC[C@@H](C)[C@H]1CC[C@H]2[C@@H]3CC[C@H]4C[C@@H](OCc5cn(CCCO[C@H]6O[C@H](COS(=O)(=O)[O-])[C@@H](OS(=O)(=O)[O-])[C@H](OS(=O)(=O)[O-])[C@@H]6O[C@H]6O[C@H](COS(=O)(=O)[O-])[C@@H](OS(=O)(=O)[O-])[C@H](O[C@H]7O[C@H](COS(=O)(=O)[O-])[C@@H](OS(=O)(=O)[O-])[C@H](OS(=O)(=O)[O-])[C@@H]7OS(=O)(=O)[O-])[C@@H]6OS(=O)(=O)[O-])nn5)CC[C@]4(C)[C@H]3CC[C@]12C.[Na+].[Na+].[Na+].[Na+].[Na+].[Na+].[Na+].[Na+].[Na+].[Na+]`, the Kd in series [1] worked out at 22.6 nM; in series [2], 480 nM; in series [12] it was 460 nM. Moreover, the Ki in [3] is 8.5 nM. The IC50 is 3800 nM in [4], 1700 nM in [5] and 2100 nM in [6]. Moreover, the result in [7], in [8] and in [9] was Active. In addition, the APTT in [10] came to 73.3 s. Moreover, in [11], the Time came out at 33.1 s.

On to `CC(C)CCC[C@@H](C)[C@H]1CC[C@H]2[C@@H]3CC[C@H]4C[C@@H](O[C@@H]5O[C@H](COS(=O)(=O)[O-])[C@@H](O[C@H]6O[C@H](COS(=O)(=O)[O-])[C@@H](O[C@H]7O[C@H](COS(=O)(=O)[O-])[C@@H](OS(=O)(=O)[O-])[C@H](OS(=O)(=O)[O-])[C@H]7OS(=O)(=O)[O-])[C@H](OS(=O)(=O)[O-])[C@H]6OS(=O)(=O)[O-])[C@H](OS(=O)(=O)[O-])[C@H]5OS(=O)(=O)[O-])CC[C@]4(C)[C@H]3CC[C@]12C.[Na+].[Na+].[Na+].[Na+].[Na+].[Na+].[Na+].[Na+].[Na+].[Na+]`, for which the Kd is 24.8 nM in [1], 547 nM in series [2] and 190 nM in [12]. Besides, the Ki in series [3] is 9.1 nM. For the same compound, the IC50 in [4] was found to be 2500 nM; in series [5] it was 2300 nM; in series [6], 1600 nM. Also, the result in series [7], in series [8] and in [9] was Active. Besides, the APTT in series [10] stood at 51.6 s. The Time in [11] was 29.2 s.

For `CC(C)CCC[C@@H](C)[C@H]1CC[C@H]2[C@@H]3CC[C@H]4C[C@@H](O[C@H]5O[C@H](COS(=O)(=O)[O-])[C@@H](OS(=O)(=O)[O-])[C@H](O[C@H]6O[C@H](COS(=O)(=O)[O-])[C@@H](OS(=O)(=O)[O-])[C@H](O[C@H]7O[C@H](COS(=O)(=O)[O-])[C@@H](OS(=O)(=O)[O-])[C@H](OS(=O)(=O)[O-])[C@@H]7OS(=O)(=O)[O-])[C@@H]6OS(=O)(=O)[O-])[C@@H]5OS(=O)(=O)[O-])CC[C@]4(C)[C@H]3CC[C@]12C.[Na+].[Na+].[Na+].[Na+].[Na+].[Na+].[Na+].[Na+].[Na+].[Na+]`, the figures for the Kd in series [1], in series [2] and in series [12] were 16 nM, 490 nM and 90 nM, respectively. The Ki in [3] is 10.5 nM. In addition, the IC50 in series [4] was determined as 2500 nM; in series [5], 1800 nM; in series [6] it was 1700 nM. Also, the outcome in [7], in series [8] and in series [9] was Active. For the same compound, the APTT in [10] is on record as 58.5 s. Moreover, the Time in series [11] was found to be 24.2 s.

In the case of `CC(C)CCC[C@@H](C)[C@H]1CC[C@H]2[C@@H]3CC[C@H]4C[C@@H](OCc5cn([C@@H]6O[C@H](COS(=O)(=O)[O-])[C@@H](O[C@H]7O[C@H](COS(=O)(=O)[O-])[C@@H](O[C@H]8O[C@H](COS(=O)(=O)[O-])[C@@H](OS(=O)(=O)[O-])[C@H](OS(=O)(=O)[O-])[C@H]8OS(=O)(=O)[O-])[C@H](OS(=O)(=O)[O-])[C@H]7OS(=O)(=O)[O-])[C@H](OS(=O)(=O)[O-])[C@H]6OS(=O)(=O)[O-])nn5)CC[C@]4(C)[C@H]3CC[C@]12C.[Na+].[Na+].[Na+].[Na+].[Na+].[Na+].[Na+].[Na+].[Na+].[Na+]`, the figures for the Kd in series [1], in [2] and in series [12] were 50 nM, 610 nM and 790 nM, respectively. Besides, in series [3], the Ki was found to be 16 nM. Besides, the results for the IC50 in [4], in series [5] and in series [6] were 2100 nM, 1200 nM and 1800 nM, respectively. The outcome in series [7], in series [8] and in [9] was Active. In addition, in series [10], the APTT was 61.2 s. The Time in series [11] is given as 30.2 s.

In the case of `CC(C)CCC[C@@H](C)[C@H]1CC[C@H]2[C@@H]3CC[C@H]4C[C@@H](OCc5cn(CCCO[C@H]6O[C@H](COS(=O)(=O)[O-])[C@@H](OS(=O)(=O)[O-])[C@H](O[C@H]7O[C@H](COS(=O)(=O)[O-])[C@@H](OS(=O)(=O)[O-])[C@H](O[C@H]8O[C@H](COS(=O)(=O)[O-])[C@@H](OS(=O)(=O)[O-])[C@H](OS(=O)(=O)[O-])[C@@H]8OS(=O)(=O)[O-])[C@@H]7OS(=O)(=O)[O-])[C@@H]6OS(=O)(=O)[O-])nn5)CC[C@]4(C)[C@H]3CC[C@]12C.[Na+].[Na+].[Na+].[Na+].[Na+].[Na+].[Na+].[Na+].[Na+].[Na+]`, the Kd in series [1] was determined as 14.3 nM; in series [2], 474 nM; in [12] it was 260 nM. Further, the Ki in series [3] worked out at 8.4 nM. Besides, the values for the IC50 in series [4], in [5] and in series [6] were 2610 nM, 1200 nM and 1400 nM, respectively. Also, the outcome in series [7], in series [8] and in series [9] was Active. For the same compound, the APTT in [10] worked out at 71.4 s. The Time in series [11] came out at 26.4 s.

As for `CC(C)CCC[C@@H](C)[C@H]1CC[C@H]2[C@@H]3CC[C@H]4C[C@@H](OCc5cn(CCCO[C@H]6O[C@H](COS(=O)(=O)[O-])[C@@H](OS(=O)(=O)[O-])[C@H](OS(=O)(=O)[O-])[C@@H]6O[C@H]6O[C@H](COS(=O)(=O)[O-])[C@@H](OS(=O)(=O)[O-])[C@H](O[C@H]7O[C@H](COS(=O)(=O)[O-])[C@@H](OS(=O)(=O)[O-])[C@H](O[C@H]8O[C@H](COS(=O)(=O)[O-])[C@@H](OS(=O)(=O)[O-])[C@H](O[C@H]9O[C@H](COS(=O)(=O)[O-])[C@@H](OS(=O)(=O)[O-])[C@H](OS(=O)(=O)[O-])[C@@H]9OS(=O)(=O)[O-])[C@@H]8OS(=O)(=O)[O-])[C@@H]7OS(=O)(=O)[O-])[C@@H]6OS(=O)(=O)[O-])nn5)CC[C@]4(C)[C@H]3CC[C@]12C.[Na+].[Na+].[Na+].[Na+].[Na+].[Na+].[Na+].[Na+].[Na+].[Na+].[Na+].[Na+].[Na+].[Na+].[Na+].[Na+]`, the Kd in [1] was found to be 0.24 nM; in series [2] it was 39 nM; in [12], 1.04 nM. In series [3], the inhibition constant (Ki) amounted to 5.5 nM. Further, the IC50 in series [4] was 990 nM; in series [5] it was 390 nM; in [6], 220 nM. In addition, the result in series [7], in series [8] and in [9] was Active. In addition, the APTT in [10] was determined as 63.3 s. In addition, the Time in [11] is 29.6 s.

Regarding `CC(C)CCC[C@@H](C)[C@H]1CC[C@H]2[C@@H]3CC[C@H]4C[C@@H](OCc5cn([C@@H]6O[C@H](COS(=O)(=O)[O-])[C@@H](O[C@@H]7O[C@H](COS(=O)(=O)[O-])[C@H](OS(=O)(=O)[O-])[C@H](OS(=O)(=O)[O-])[C@H]7OS(=O)(=O)[O-])[C@H](OS(=O)(=O)[O-])[C@H]6OS(=O)(=O)[O-])nn5)CC[C@]4(C)[C@H]3CC[C@]12C.[Na+].[Na+].[Na+].[Na+].[Na+].[Na+].[Na+]`, the equilibrium dissociation constant (Kd) in [1] was 610 nM; in series [2], 1800 nM; in [12] it was 1600 nM. Also, the Ki in [3] turned out to be 30 nM. Further, the IC50 stood at 2700 nM in series [4], 2430 nM in series [5] and 2620 nM in series [6]. The result in series [7], in series [8] and in series [9] was Active. In series [10], the APTT was found to be 39.6 s. For the same compound, the Time in [11] is on record as 25.3 s.
